Data taken from ChEMBL document CHEMBL1157559, “Synthesis and biological evaluation of novel pyrazolyl-2,4-thiazolidinediones as anti-inflammatory and neuroprotective agents” (Bioorg Med Chem, 2010).
Activity calls are given as the source filed them. The calls are words filed in the database; no cut-off is given here.

Legend:
[1] = biological target: T1, Prostaglandin G/H synthase 1 (Ovis aries) (UniProt P05979); assay: Inhibition of ovine COX1 at 10 uM
T1 sequence (whole entry): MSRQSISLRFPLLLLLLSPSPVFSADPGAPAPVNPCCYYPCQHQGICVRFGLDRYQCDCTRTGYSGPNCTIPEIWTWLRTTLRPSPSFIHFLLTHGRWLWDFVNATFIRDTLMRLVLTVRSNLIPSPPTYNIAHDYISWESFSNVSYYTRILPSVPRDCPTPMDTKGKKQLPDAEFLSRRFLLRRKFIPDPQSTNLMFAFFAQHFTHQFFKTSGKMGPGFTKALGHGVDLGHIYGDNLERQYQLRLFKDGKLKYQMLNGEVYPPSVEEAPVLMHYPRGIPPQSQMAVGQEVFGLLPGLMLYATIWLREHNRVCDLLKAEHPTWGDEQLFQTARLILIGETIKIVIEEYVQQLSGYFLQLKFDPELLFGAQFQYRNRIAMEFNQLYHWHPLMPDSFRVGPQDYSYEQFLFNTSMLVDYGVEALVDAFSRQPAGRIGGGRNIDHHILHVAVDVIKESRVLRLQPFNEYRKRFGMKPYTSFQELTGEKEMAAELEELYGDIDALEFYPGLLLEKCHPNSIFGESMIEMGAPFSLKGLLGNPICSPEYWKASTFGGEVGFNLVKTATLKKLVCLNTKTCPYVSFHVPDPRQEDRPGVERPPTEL
Outline: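 Kit assay with ovine COX-1, run per manufacturer's protocol. Read-out was percent inhibition of prostaglandin production, with compound at 10 µM and three experiments.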

THP-1 = assay: Cytotoxicity against LPS and IFN-gamma-stimulated human THP1 cells after 24 hrs; type: functional, cell-based; conditions: THP-1, 24 h
Outline: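 THP-1 cells, 24-well, in DMEM-F12 with 5% FBS. Compound or DMSO added 15 min before LPS 0.5 µg/mL plus IFN-γ 150 U/mL. After 24 h, LDH release (fraction of Triton-lysed value, OD 490) and MTT were read. EC50 taken from curves of at least three independent experiments; the lower of the two assay values was reported.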

Rattus norvegicus = assay: Antiinflammatory activity in Wistar albino rat sub-acute inflammatory model assessed as inhibition of turpentine oil-induced granuloma pouch exudate volume at 20 mg/kg, po 1 hr before turpentine oil challenge for 7 days assessed measured on day 8; type: functional
Outline: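 Male rats 120–150 g, five per group. Subcutaneous dorsal pouch made under ether with 2 mL air, then 0.5 mL turpentine oil injected. Compound 20 mg/kg po 1 h before turpentine, then daily for seven days. On day 8 exudate drawn by syringe under anesthesia and volume measured. % inhibition = (Vcontrol − Vtreated)/Vcontrol ×100.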

SH-SY5Y = assay: Neuroprotective activity in human SH-SY5Y cells assessed as inhibition of H2O2-induced cytotoxicity after 72 hrs by LDH assay; type: functional, cell-based
Outline: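 SH-SY5Y cells plated in DMEM-F12 with 5% FBS. After 24 h, medium replaced with medium containing H2O2 (500 µM in methods, 250 µM in figure legend), and compound added directly at that time. Cell death measured by LDH release 72 h later.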

## O=C1NC(=O)/C(=C/c2cn(-c3ccc([N+](=O)[O-])cc3)nc2-c2ccc(Cl)cc2)S1
[1]
  inhibition: 28.4%
THP-1
  EC50: > 100 µM
Rattus norvegicus
  inhibition in vivo at 20 mg/kg: 51%
SH-SY5Y
  inhibition: inactive
